{
  "source": "ChEMBL document CHEMBL4699460",
  "about": "“Integrating DNA-encoded chemical libraries with virtual combinatorial library screening: Optimizing a PARP10 inhibitor” (Bioorg Med Chem Lett, 2020)",
  "key": {"[1]": {"target": "T1, Protein mono-ADP-ribosyltransferase PARP10 (Homo sapiens, UniProt Q53GL7)", "T1 sequence (Q53GL7 whole entry)": "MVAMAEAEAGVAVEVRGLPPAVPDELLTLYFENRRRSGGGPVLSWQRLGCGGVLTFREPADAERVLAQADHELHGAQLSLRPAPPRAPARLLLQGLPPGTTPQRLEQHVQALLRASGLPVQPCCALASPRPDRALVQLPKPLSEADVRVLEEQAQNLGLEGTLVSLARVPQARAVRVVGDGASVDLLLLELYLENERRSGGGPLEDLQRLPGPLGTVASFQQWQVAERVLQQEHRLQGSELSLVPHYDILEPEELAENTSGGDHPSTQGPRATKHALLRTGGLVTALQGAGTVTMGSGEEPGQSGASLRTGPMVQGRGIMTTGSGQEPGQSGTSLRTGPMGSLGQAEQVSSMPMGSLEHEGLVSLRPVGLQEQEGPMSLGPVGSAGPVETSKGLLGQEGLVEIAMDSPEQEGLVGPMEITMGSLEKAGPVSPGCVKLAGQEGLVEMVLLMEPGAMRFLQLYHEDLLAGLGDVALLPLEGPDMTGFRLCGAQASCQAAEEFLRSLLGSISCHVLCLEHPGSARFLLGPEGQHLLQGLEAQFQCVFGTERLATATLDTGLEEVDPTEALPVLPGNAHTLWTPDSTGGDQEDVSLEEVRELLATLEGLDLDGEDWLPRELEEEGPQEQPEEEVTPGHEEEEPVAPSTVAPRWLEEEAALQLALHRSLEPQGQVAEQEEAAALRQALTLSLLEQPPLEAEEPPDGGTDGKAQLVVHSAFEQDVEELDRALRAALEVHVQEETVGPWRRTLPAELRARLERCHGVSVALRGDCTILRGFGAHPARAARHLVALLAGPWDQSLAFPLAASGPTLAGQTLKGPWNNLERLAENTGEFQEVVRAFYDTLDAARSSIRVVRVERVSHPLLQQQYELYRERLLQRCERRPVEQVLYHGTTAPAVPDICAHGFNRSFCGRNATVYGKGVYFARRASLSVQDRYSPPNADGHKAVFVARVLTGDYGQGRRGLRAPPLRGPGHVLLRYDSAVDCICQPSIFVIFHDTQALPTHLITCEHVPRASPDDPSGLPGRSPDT", "assay": "Inhibition of N-terminal FLAG-tagged and C-terminal strep-tagged human PARP10 (805 to 1025 residues) expressed in baculovirus infected Sf9 cells assessed as reduction in NAD+-dependent ADP ribosylation using histone as substrate incubated for 1 hr in presence of biotinylated NAD+ and activated DNA by chemiluminescence based microplate reader assay", "outline": "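The IC50 was derived from a concentration-dependent inhibition curve for PARP10 in the histone ADP-ribosylation assay.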"}, "[2]": {"target": "T2, Protein mono-ADP-ribosyltransferase PARP12 (Homo sapiens) (UniProt Q9H0J9)", "T2 sequence (whole entry)": "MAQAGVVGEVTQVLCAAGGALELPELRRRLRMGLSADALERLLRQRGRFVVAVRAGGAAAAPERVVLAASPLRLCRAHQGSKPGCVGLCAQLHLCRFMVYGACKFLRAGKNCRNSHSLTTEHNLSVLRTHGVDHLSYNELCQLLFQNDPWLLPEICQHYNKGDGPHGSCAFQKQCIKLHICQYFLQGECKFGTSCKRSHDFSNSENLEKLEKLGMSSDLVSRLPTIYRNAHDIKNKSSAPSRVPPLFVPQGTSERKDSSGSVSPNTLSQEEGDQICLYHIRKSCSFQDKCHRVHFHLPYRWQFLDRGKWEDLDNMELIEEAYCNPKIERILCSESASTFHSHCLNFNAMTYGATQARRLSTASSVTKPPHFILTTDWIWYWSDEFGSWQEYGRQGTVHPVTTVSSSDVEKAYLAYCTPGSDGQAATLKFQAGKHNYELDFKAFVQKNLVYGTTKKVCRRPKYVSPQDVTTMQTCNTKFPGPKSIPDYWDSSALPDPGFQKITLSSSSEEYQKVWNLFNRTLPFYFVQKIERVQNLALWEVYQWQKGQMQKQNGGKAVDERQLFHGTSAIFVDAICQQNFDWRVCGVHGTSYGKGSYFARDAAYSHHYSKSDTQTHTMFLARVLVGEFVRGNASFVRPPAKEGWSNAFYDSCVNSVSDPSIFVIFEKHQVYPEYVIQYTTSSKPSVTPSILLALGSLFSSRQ", "assay": "Inhibition of N-terminal His-GST tagged human PARP12 (500 to 701 residues) expressed in baculovirus infected Sf9 cells assessed as reduction in NAD+-dependent ADP ribosylation using histone as substrate at 10 uM incubated for 1 hr in presence of biotinylated NAD+ and activated DNA by chemiluminescence based microplate reader assay relative to control"}, "[3]": {"target": "T3, Poly [ADP-ribose] polymerase tankyrase-2 (Homo sapiens) (UniProt Q9H2K2)", "T3 sequence (whole entry)": "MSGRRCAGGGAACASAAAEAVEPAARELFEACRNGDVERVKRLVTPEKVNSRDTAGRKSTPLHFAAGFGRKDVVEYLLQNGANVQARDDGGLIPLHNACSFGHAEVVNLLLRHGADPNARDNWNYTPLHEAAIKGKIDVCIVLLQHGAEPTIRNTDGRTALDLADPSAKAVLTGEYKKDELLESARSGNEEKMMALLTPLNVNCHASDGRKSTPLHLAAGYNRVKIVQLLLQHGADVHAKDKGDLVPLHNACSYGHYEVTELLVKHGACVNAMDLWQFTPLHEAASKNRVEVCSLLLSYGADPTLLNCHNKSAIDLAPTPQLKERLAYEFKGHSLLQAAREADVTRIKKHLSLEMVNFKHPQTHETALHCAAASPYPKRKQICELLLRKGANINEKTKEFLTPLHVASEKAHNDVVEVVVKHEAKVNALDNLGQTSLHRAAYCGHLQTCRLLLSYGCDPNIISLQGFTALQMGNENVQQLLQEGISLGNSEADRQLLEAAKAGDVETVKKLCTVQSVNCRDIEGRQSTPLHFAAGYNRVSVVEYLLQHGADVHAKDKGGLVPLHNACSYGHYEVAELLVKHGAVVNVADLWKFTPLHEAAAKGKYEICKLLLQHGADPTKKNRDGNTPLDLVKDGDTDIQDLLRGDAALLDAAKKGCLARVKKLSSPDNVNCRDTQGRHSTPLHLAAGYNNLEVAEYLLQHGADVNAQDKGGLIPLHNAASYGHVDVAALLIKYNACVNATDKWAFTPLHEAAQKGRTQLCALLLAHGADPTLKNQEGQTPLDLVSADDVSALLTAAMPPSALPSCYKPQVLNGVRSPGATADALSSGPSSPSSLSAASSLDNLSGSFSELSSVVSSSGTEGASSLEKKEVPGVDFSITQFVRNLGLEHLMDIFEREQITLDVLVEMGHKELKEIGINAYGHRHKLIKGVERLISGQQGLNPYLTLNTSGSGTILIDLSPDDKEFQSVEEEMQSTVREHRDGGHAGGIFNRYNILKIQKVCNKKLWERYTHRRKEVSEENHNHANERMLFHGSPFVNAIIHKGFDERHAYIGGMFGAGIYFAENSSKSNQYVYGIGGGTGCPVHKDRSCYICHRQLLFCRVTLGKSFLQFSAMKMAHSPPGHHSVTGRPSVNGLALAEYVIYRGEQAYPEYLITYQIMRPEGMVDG", "assay": "Inhibition of TNKS2 (unknown origin) at 10 uM relative to control"}},
  "data": [
    {"smiles": "CC1(CNC(=O)COc2cccc3c2CCCC3=O)CCN(C(=O)CCc2nc3ccccc3[nH]c2=O)CC1", "values": [
      {"measurement": "IC50", "setting": "[1]", "result": 3.9, "unit": "µM"},
      {"measurement": "inhibition", "setting": "[2]", "result": 16, "unit": "%"},
      {"measurement": "inhibition", "setting": "[3]", "result": "> 50", "unit": "%"}
    ]},
    {"smiles": "CNC(=O)[C@H](CNC(=O)CCc1nc2ccccc2[nH]c1=O)NC(=O)c1ccc2c(c1)CCCC2=O", "values": [
      {"measurement": "IC50", "setting": "[1]", "result": 6, "unit": "µM"},
      {"measurement": "inhibition", "setting": "[2]", "result": "< 25", "unit": "%"},
      {"measurement": "inhibition", "setting": "[3]", "result": "< 25", "unit": "%"}
    ]}
  ]
}
